Experimental data from paper PMC3756490 (Journal of medicinal chemistry, 2012).

Columns and labels:
[1] = test system: LN229-Lux cells (constitutive luciferase reporter gene); assay: constitutive luciferase reporter control assay in LN229-Lux cells; type: cell-based, human; conditions: control for inhibition of luciferase per se
How it was run: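 LN229-Lux cells carry a constitutive luciferase reporter driven by a retroviral LTR promoter. They were grown in DMEM with 10% serum, seeded at 3 × 10⁴ per well and treated with test compound in 1% DMSO medium under normoxia. Lysates were read for luminescence with luciferase substrate. Values are % of untreated control extracts, in triplicates.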

[2] = test system: HIF transcriptional activity; assay: HIF-dependent luciferase reporter assay in LN229-V6R cells under hypoxia; type: cell-based, human; conditions: for inhibition of HIF-1 transcriptional activity (HRE-mediated luciferase) at 10 μM: one day
How it was run: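 LN229-V6R cells carry a stably integrated hypoxia/HIF-inducible luciferase reporter and were grown in DMEM with 10% serum. Cells were seeded at 3 × 10⁴ per well, held in normoxia (21% O₂, 5% CO₂) for 24 h, then given DMEM with 1% DMSO with or without test compound (2.5, 5.0, 10.0 μM). After 1 h at 37 °C, cells went to hypoxia (1% O₂) for 24 h. Cells were washed and lysed, and extract luminescence was read with luciferase substrate. Triplicates, expressed as % of untreated control.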

LogP7.4 measurement = type: physicochemical; conditions: pH 7.4; shake flask method (6a, 6g) or HPLC method (1, 6b-6f, 6h-6l)
How it was run: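 Shake-flask method (OECD 107): 1-octanol and 0.2 M phosphate buffer pH 7.4 were mutually presaturated by stirring for 24 h at room temperature. 1–2 mg test compound was partitioned between 2 mL each phase, in duplicate. The aqueous phase was quantified by HPLC at 254 nm against standard curves. HPLC method (OECD 117): C₁₈ column with methanol:water:triethylamine 70:30:0.1 at 2 mL/min, calibrated with the shake-flask compounds, aniline, benzene, toluene and chlorobenzene.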

[3] = metabolic stability in mouse liver homogenate; type: in vitro ADME; conditions: mouse liver homogenate in PBS (1:2 w/v), pH 7.4
How it was run: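 Test compound (20 μM) was incubated at 37 °C with shaking in fresh mouse liver homogenate in PBS pH 7.4 (1/2 w/v). At set times, samples were extracted with acetonitrile, dried and reconstituted in mobile phase. They were quantified by reverse-phase C₈ HPLC with photodiode-array detection, using α-naphthoflavone (2 μM) as internal standard and standard curves linear over 1–50 μM. Run in triplicate.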

HIF-1α = HIF-1α protein levels in LN229-V6R cells under hypoxia by western blot; type: cell-based, human; conditions: 3-100 μM, hypoxia 24 hours
How it was run: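 LN229-V6R cells (2 × 10⁵) were seeded in 35 mm dishes and kept under normoxia for 24 h. Fresh DMEM with 1% DMSO and test compound (3, 6, 12, 25, 50 or 100 μM) was added, then 1 h at 37 °C in normoxia, then 24 h in hypoxia (1% O₂). Lysates in SDS loading buffer were run on a 4–12.5% gradient gel and blotted with anti-HIF-1α (1:500) and anti-β-actin (1:3,000), with HRP/ECL detection. Each blot was done at least twice.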

logP7.4 (LogP7.4 measurement)	Compound	luciferase activity in LN229-Lux cells (constitutive reporter) [1]	inhibition of HIF-1 transcriptional activity (HRE-mediated luciferase) at 10 μM [2]	further results
–	COc1ccc(S(=O)(=O)N(Cc2ccc3c(c2)C=CC(C)(C)O3)c2ccccc2)cc1OC [Compound 1, 3,4-dimethoxy-N-[(2,2-dimethyl-2H-chromene-6-yl)methyl]-N-phenylbenzenesulfonamide]	reduced luciferase activity only in LN229-V6R cells under hypoxia	–	–
–	CC(C)N(Cc1ccc2c(c1)C=CC(C)(C)O2)S(=O)(=O)c1ccccn1 [Compound 6a, N-[(2,2-dimethyl-2H-chromen-6-yl)methyl]-N-(propan-2-yl)pyridine-2-sulfonamide]	–	completely	–
1.2 ∼ 1.3	COc1cc(CN(C(C)C)S(=O)(=O)c2ccccn2)cc2c1OC(C)(C)C=C2 [Compound 6g, N-[(8-methoxy-2,2-dimethyl-2H-chromen-6-yl)methyl]-N-(propan-2-yl)pyridine-2-sulfonamide]	–	60 ∼ 80%	–
1.2 ∼ 1.3	CC(C)CN(Cc1cc(O)c2c(c1)C=CC(C)(C)O2)S(=O)(=O)c1ccccn1 [Compound 6h, N-[(8-hydroxy-2,2-dimethyl-2H-chromen-6-yl)methyl]-N-(2-methylpropan-1-yl)pyridine-2-sulfonamide]	–	–	–
1.2 ∼ 1.3	CC(C)CN(Cc1cc(O)c2c(c1)C=CC(C)(C)O2)S(=O)(=O)c1ccncc1 [Compound 6l, N-[(8-hydroxy-2,2-dimethyl-2H-chromen-6-yl)methyl]-N-(2-methylpropan-1-yl)pyridine-4-sulfonamide]	–	60 ∼ 80%	half-life at 20 μM [3]: 13 to 20 h; concentration from which HIF-1α levels decreased dose-dependently (HIF-1α): 25 µM
–	CO[C@H]1/C=C\C=C(/C)C(=O)NC2=CC(=O)C(NCCN(C)C)=C(C[C@@H](C)C[C@H](OC)[C@H](O)[C@@H](C)/C=C(\C)[C@@H]1OC(N)=O)C2=O [Compound 17-DMAG, reference compound]	inhibited both reporter cell lines	–	luciferase activity in LN229-V6R cells (qualitative) [2]: inhibited both reporter cell lines
